# From PubChem BioAssay
# PfG6PD inh: PfG6PD (Plasmodium falciparum) enzyme inhibition; inhibition, % at 20 µM; PfGluPho enzyme, NADPH resazurin-diaphorase fluorescence; 0.78% of 350,000 active; AID 504690;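 active = inhibition reaching at least a set limit at 20 µM in the primary screen, cut at about 59% in these data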;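 note: 0% = DMSO wells with substrate and 100% = DMSO wells lacking glucose-6-phosphate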
# ABHD5-PLIN5 inh: blocks binding of human ABHD5 to perilipin-5 | Split G. princeps luciferase complementation, luminescence, 4 h | inhibition, % at 4 µM | 0.78% of 360,000 active | AID 602281;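 active = inhibition above the mean inhibition across every tested compound plus 3 SD, cut at about 22% in these data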;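 note: 0% = DMSO only wells and the 100% control is not disclosed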
# Target sequence (Q00G26 whole entry, looked up): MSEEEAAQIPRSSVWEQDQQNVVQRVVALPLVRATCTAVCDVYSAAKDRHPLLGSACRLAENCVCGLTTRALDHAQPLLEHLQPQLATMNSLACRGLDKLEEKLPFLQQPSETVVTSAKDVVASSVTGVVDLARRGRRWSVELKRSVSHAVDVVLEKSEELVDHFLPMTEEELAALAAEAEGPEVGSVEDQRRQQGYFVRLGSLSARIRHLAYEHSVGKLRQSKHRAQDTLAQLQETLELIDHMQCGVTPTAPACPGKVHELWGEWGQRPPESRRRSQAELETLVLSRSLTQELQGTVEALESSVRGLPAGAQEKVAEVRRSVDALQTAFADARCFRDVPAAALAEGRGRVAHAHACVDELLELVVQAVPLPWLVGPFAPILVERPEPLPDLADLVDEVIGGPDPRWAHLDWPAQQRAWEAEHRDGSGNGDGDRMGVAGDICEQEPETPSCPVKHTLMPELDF
# Target sequence (Q8WTS1 whole entry, looked up): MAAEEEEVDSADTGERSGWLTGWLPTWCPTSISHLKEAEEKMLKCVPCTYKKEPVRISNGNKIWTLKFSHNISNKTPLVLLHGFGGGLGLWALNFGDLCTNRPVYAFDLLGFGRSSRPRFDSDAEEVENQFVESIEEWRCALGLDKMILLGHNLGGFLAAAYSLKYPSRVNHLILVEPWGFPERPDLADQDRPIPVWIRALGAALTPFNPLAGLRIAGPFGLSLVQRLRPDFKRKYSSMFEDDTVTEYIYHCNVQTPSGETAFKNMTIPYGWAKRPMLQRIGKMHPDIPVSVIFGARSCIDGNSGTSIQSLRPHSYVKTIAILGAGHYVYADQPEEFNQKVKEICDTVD
# HKDC1 inh: HKDC1 (human) hexokinase inhibition; Q2TB90; recombinant HKDC1, G6PDH/diaphorase resazurin coupled fluorescence; inhibition, % at 20 µM; 0.16% of 340,000 active; AID 493160;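 active = inhibition above about 35% when tested at 20 µM, limit read from the data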;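 note: plate controls were DMSO wells with enzyme for no effect and DMSO wells lacking enzyme for full effect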
#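 System: Recombinant HKDC1 hexokinase | Amount: HKDC1 at 5 µg/mL | Reagent: Glucose with 1 mM ATP | Doses: Single 20 µM dose | Incubation: Reaction time 90 min, room temperature, protected from light | Signal: Coupled resazurin fluorescence, excitation 525 nm, emission 613 nm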
# Exocytosis inh: blocks lytic granule exocytosis. TALL-104 LAMP-1 surface exposure, flow cytometry; cells stimulated with thapsigargin and PMA. AID 651702. inhibition, % at 10 µM. 0.66% of 360,000 active;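 active = inhibition above about 55%, limit read from the data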
# PfG6PD confirm: confirmation of Plasmodium falciparum G6PD inhibitors | 34% of 2,400 active | inhibition, % at 20 µM | shares compounds with PfG6PD inh | recombinant PfGluPho, NADPH-diaphorase-resazurin fluorescence;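 active = inhibition of at least 50% at 20 µM in any single replicate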;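 note: 0% = DMSO with substrate and 100% = DMSO lacking glucose-6-phosphate substrate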
# Diaphorase 10uM: counter-screen for P. falciparum G6PD inhibitors: diaphorase inhibitors, oxidizers; shares compounds with PfG6PD inh; diaphorase-coupled resazurin reduction, fluorescence, NADPH 10 uM; inhibition, % at 20 µM; 39% of 820 active; AID 504862;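 active = average inhibition reaching 50% or more with the compound at 20 µM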;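 note: resorufin red fluorescence formed as diaphorase reduces resazurin using NADPH; 0% = DMSO with enzyme and 100% = DMSO without enzyme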
# Diaphorase 30uM: counter-screen for P. falciparum G6PD inhibitors: diaphorase inhibitors, oxidizers; shares compounds with PfG6PD inh; Diaphorase/resazurin coupled assay, resorufin fluorescence, 30 uM NADPH; inhibition, % at 20 µM; 29% of 820 active;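 active = inhibition averaging 50% or more, tested at 20 µM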;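 note: 0% = DMSO with enzyme and 100% = DMSO wells lacking diaphorase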
# * = called active by the depositor; · = not tested or not shown. Hits are enriched below; roughly 2.2% of the tested compounds scored in any of these assays.
SMILES,PfG6PD inh,ABHD5-PLIN5 inh,HKDC1 inh,Exocytosis inh,PfG6PD confirm,others
CC(=O)c1cccc(N(C(=O)c2ccco2)C(C(=O)NC2CCCC2)c2ccccc2F)c1 (stereo not given),1.4,3.9,-0.3,-7.0,·,
COCCNC(=S)N=Nc1c(O)[nH]c2ccc([N+](=O)[O-])cc12,11.3,-3.7,0.2,-5.3,·,
O=c1[nH]c(-c2ccccc2)nn1-c1ccc(Br)cc1Br,-19.2,-2.5,-5.1,-4.4,·,
CS(=O)(=O)N(CC(=O)N/N=C/c1cccs1)c1cccc(Cl)c1Cl,64.6*,-0.3,0.4,-0.2,43.5,
CC(C)(C)C1=Nn2c(nnc2-c2n[nH]c3c2CCC3)SC1,59.8*,-3.7,8.0,2.0,12.4,
COc1cc2c(cc1OC)C(c1c(Cl)cccc1Cl)=NCC2,·,-6.0,·,0.2,·,
CN(Cc1nc(-c2ccccc2)no1)C1CCOCC1,-17.6,-3.9,-4.2,1.8,·,
COc1ccc2c(c1)-c1ccccc1S(=O)(=O)N2C,59.5*,5.1,5.4,-0.9,29.9,
O=C(Nc1ccccn1)c1sc2cc([N+](=O)[O-])ccc2c1Cl,70.2*,7.4,-22.2,3.5,61.0*,Diaphorase 10uM=-14.9;Diaphorase 30uM=-18.0
COC(=O)c1ccc2nc(-c3ccco3)c(Cc3cccc(Cl)c3)n2c1,·,21.8,·,16.0,·,
CC(=O)N1N=C(c2ccc3ccccc3c2)OC1(C)C,5.2,-4.2,-4.6,-5.5,·,
CC(OC(=O)CCNS(=O)(=O)c1ccc(Cl)cc1)C(=O)N(C)Cc1ccccc1 (stereo not given),6.5,-1.4,·,-1.4,·,
COCC(=O)Nc1c(C(=O)Nc2ccc3c(c2)OCO3)oc2ccccc12,-1.6,-7.4,-3.8,-0.2,·,
Cc1ccc(C2=CSC3=NCCN23)c(C)c1,62.5*,-9.0,-6.2,2.8,24.1,
Cc1[nH][nH]c(=O)c1C(c1ccc(Cl)cc1)c1c(C)[nH][nH]c1=O,7.2,-3.9,-0.2,-1.6,·,
NNC(=O)CN1C(c2ccccc2Br)=Nc2ccc(Br)cc2C1c1ccccc1 (stereo not given),88.4*,0.1,0.4,13.0,59.6*,Diaphorase 10uM=53.7*;Diaphorase 30uM=34.2
CCOC(=O)c1sc2nc(N3CCOCC3)c3c(c2c1N)CCCC3,11.4,-4.1,-3.1,3.7,·,
COC(=O)c1ccccc1NC(=S)N1CCN(c2ccc(OC)cc2)CC1,0.0,-1.4,-4.7,-1.7,·,
COc1cc(/C=N/N2C(C)CCCC2C)cc(OC)c1O (stereo not given),84.4*,5.7,4.6,12.2,18.2,
O=C(CN(Cc1ccc(Cl)cc1)S(=O)(=O)c1ccccc1)NCC1CCCO1 (stereo not given),26.6,-4.9,-5.5,0.3,·,
O=C(O)c1cccc(NC(=O)c2cccc(S(=O)(=O)N3CCc4ccccc43)c2)c1,-25.1,8.9,0.7,-2.3,·,
COc1cc(/C=N/N2CCN(C3c4ccccc4-c4ccccc43)CC2)cc(OC)c1O,75.8*,-8.6,16.3,-8.2,16.8,
OC(c1cccc(F)c1)c1ncc(-c2ccc(C(F)(F)F)cc2)[nH]1 (stereo not given),·,-12.2,·,0.1,·,
COc1ccc(Cn2c(/C=C/c3ccccc3)nc3ccccc32)cc1,74.5*,-3.4,-3.5,3.0,21.2,
CCCCNC(=O)C(NC(=O)c1ccc(-c2ccccc2)cc1)C(=O)c1ccccc1 (stereo not given),·,-14.6,·,-1.0,·,
SMILES,PfG6PD inh,ABHD5-PLIN5 inh,HKDC1 inh,Exocytosis inh,PfG6PD confirm,others
Cc1ccc(/C=C/C(=O)NCc2ccc3c(c2)OCO3)o1,78.1*,10.8,-2.8,9.4,30.2,
Nc1c(Br)cc2c([nH]c(=O)c3ccccc32)c1Br,12.4,4.9,7.3,-0.6,·,
Cc1cccc(C(=O)Nc2sc3c(c2C(=O)O)CCC3)c1,59.5*,4.7,3.1,-5.7,18.5,
Cc1ccsc1/C=N/NC(=O)c1cccc(S(=O)(=O)Nc2ccccc2Cl)c1,64.3*,-2.3,-7.7,9.6,60.4*,Diaphorase 10uM=42.7;Diaphorase 30uM=47.0
Cc1cccc(OCCn2c(=S)[nH]c3ccccc32)c1,68.2*,-11.2,-10.1,4.5,32.0,
CCOC(=O)c1sc(N)c(C(=O)Nc2ccccc2)c1C,63.5*,2.1,-10.4,-0.1,15.5,
CC(=O)N1CCN(c2ccc(NCc3cccc4ccccc34)cc2)CC1,63.4*,-2.3,8.1,8.1,24.4,
Cc1cc(C)nc(/N=C(\N)Nc2ccccc2-c2ccccc2)n1,71.8*,3.8,-10.1,0.3,55.3*,Diaphorase 10uM=52.1*;Diaphorase 30uM=43.9
CCOc1ccccc1C(=O)Nc1ccc(S(=O)(=O)Nc2nccc(C)n2)cc1,73.2*,-3.4,-2.8,1.3,13.7,
CN(C)S(=O)(=O)c1cccc(NC(=O)COC(=O)c2ccc3ccccc3n2)c1,6.5,9.2,2.8,7.5,·,
NC(=O)C1CCCN(C(=O)CN2C(=O)NC(c3ccccc3)(c3ccccc3)C2=O)C1 (stereo not given),2.5,9.9,0.8,-2.6,·,
O=S(=O)(c1cccs1)N1CN(Cc2cccs2)c2nc3ccccc3nc21,68.7*,-1.8,10.4,2.0,35.1,
Cc1cccc(NC(=O)c2cc3ccccc3o2)c1,65.0*,2.5,-9.6,-3.2,14.2,
CCCCN1C(=O)/C(=C2\SC(N3CCCCC3)=NC2=O)c2ccccc21,65.3*,-1.9,5.1,-3.2,1.9,
COc1ccc(N/C=C2\CCc3ccccc3C2=O)cc1,90.5*,-12.7,33.2,48.2,45.9,
CC(C)=CCOc1c2ccoc2cc2oc(=O)ccc12,72.4*,-1.5,2.2,3.0,30.6,
Cc1c(C(=O)Nc2ccc3c(c2)OCO3)oc2ccccc12,60.7*,15.5,-0.4,13.4,-2.5,
Cc1cc2nc3c(=O)[nH]c(=O)[nH]c3nc2c([N+](=O)[O-])c1N,49.8,-8.5,25.5,0.8,39.9,
Cc1ccc2nc(SCC(=O)N/N=C/c3ccco3)cc(C)c2c1,68.9*,-4.3,0.2,0.5,49.9*,Diaphorase 10uM=66.5*;Diaphorase 30uM=35.9
CCN(CC(=O)NCc1ccc(Cl)cc1)C(=O)CSCC(=O)Nc1cccc(C)c1,0.8,-1.6,5.5,-2.1,·,
Cc1cccn2c(=O)c3cc(C(=O)NC4CCCCC4)c(=N)n(Cc4ccccc4)c3nc12,69.7*,3.8,-3.2,-13.6,-1.3,
O=C(O)/C=C/c1ccc([N+](=O)[O-])o1,-3.5,2.3,17.1,5.4,·,
